From PubChem BioAssay
A selection: hits, their analogues and other compounds. The true share with any hit is near 2.5%.
PAX8 inh HTS = inhibitors of PAX8-driven TPO luciferase reporter, primary screen, RMG-I cells, single concentration | SteadyGlo, 24 h | inhibition, % at 12.6 µM | hit rate 1.2% among 360,000;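 active = mean replicate inhibition at least 60% with every replicate also reaching 60%; inconclusive = only one of the two criteria is met; inactive = mean below 60% and not all replicates reaching 60%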;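 note: luciferase light reporting Pax8 driven TPO promoter activity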
FN deposition inh = inhibitors of fibronectin matrix deposition, primary screen, AH1F cells, Alexa488-fibronectin fluorescence, plate reader | inhibition, % at 12.6 µM | hit rate 0.086% among 350,000 | AH1F fibroblasts, overnight;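 active = mean inhibition across replicates of 30% or more, regardless of how many single replicates reach that level; inconclusive = mean under 30% yet at least half of replicates reach 30%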
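Assay system: AH1F fibroblasts assembling fluorescent fibronectin matrix; Amount: 10000 AH1F cells per well; Buffer or medium: DMEM, 2% serum; Probe or stimulus: Alexa488-fibronectin, 24 nM final in well; Doses: single compound dose, delivered by pin transfer; Incubation: 1 h adhesion, overnight exposure; Measured by: fluorescence 485/525 nm; Read-out: fibronectin deposition inhibition.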
Glyco luc inh = increase of ERlucT glycosylation luciferase signal, primary screen, N-linked glycosylation inhibitor project, D54 ERlucT cells, luminescence, set 2; D54 ERlucT glycosylation luciferase reporter, 24 h; percent of 100 nM tunicamycin response; reporter increase, % at 12.5 µM; hit rate 0.23% among 360,000; AID 588692, 2011;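 active = mean luciferase reporter signal, scaled so untreated is 0 and the glycosylation-blocking control 100, at or above a set limit in every replicate; inconclusive = mean reaches the limit but not every replicate does; inactive = mean below the limit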;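 note: luciferase carries N-glycosylation sites so blocking glycosylation raises the light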
EWS-Fli inh = EWS/Fli-driven NR0B1 reporter inhibitors, primary screen, A673 cells, NR0B1 luciferase, luminescence, MLPCN library | viability-normalised | inhibition, % at 12.6 µM | hit rate 0.67% among 350,000;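 active = mean inhibition of at least 50% after viability correction, with every replicate also passing that limit; inconclusive = mean reaches 50% but only one of two replicates passes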;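 note: firefly luciferase signal divided by Alamar Blue viability fluorescence both relative to DMSO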
HIV Env fusion = inhibitors of HIV-1 Env-driven cell-cell fusion, primary screen, HeLa-JRFL effector, CEM21 target cells, luciferase; inhibition, % at 12.3 µM; hit rate 1.1% among 360,000;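 active = mean replicate inhibition score of at least 50 and every replicate individually at or above 50; inconclusive = only one of the two criteria met; inactive = mean below 50 and not all replicates reaching 50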
AF4-AF9 inh = inhibitors of AF4 peptide binding to AF9, primary screen, biochemical, AlphaScreen, biotin-AF4 peptide, FLAG-AF9, single point | inhibition, % at 10 µM | hit rate 0.47% among 350,000 | AID 651704, 2012;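 active = every replicate reaching a set inhibition limit, whatever the replicate mean, cut at about 25% in these data; inconclusive = mean inhibition reaches that limit but some replicates miss it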
Target sequence (P42568 whole entry, looked up): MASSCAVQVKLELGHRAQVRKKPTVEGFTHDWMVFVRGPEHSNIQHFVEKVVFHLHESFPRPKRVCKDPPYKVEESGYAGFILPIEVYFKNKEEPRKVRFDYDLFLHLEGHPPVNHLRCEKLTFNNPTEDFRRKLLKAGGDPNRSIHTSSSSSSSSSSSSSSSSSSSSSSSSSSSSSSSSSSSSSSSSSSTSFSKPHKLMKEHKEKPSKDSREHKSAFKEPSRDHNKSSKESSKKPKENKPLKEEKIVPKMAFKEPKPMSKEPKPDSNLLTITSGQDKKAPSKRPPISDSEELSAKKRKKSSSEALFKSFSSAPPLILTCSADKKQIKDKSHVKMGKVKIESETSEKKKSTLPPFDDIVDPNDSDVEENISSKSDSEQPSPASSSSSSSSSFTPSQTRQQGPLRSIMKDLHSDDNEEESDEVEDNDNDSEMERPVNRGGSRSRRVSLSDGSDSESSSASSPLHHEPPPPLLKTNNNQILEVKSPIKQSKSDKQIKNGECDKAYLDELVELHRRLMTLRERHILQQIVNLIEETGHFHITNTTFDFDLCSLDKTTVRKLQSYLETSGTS
DNA binding = DNA binders by acridine orange displacement, dose response, counter-screen for EWS/Fli inhibitor project, biochemical, fluorescence polarization, cherry-pick. shares compounds with EWS-Fli inh. salmon sperm DNA acridine orange fluorescence polarization. AC35, µM (highest dose often 68 µM). hit rate 2% among 640. AID 720586, 2013;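 active = fitted curve reaches a 35% signal fall AC35 below twice the sample's top valid tested dose, actives reach about 48 µM in these data; inactive = the rest, including activity in the rising direction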;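 note: lower polarization ratio signals compound binding to DNA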
A number is an active result; 0 = inactive; ? = inconclusive; - = not tested or not shown.

SMILES	PAX8 inh HTS	FN deposition inh	Glyco luc inh	EWS-Fli inh	HIV Env fusion	AF4-AF9 inh	DNA binding
COc1ccc2c3c(n(C)c2c1)[C@@H](CO)N(C)CC31CCN(C(=O)Nc2cccc(F)c2)CC1	0	-	-	0	-	0	-
Nc1ccc(-c2cc3ccccc3c(=O)o2)cc1	0	0	0	64.4	0	0	0
Cc1c(C=NNc2ccccc2)[nH]c(=O)[nH]c1=O	0	0	0	0	0	0	-
O=S(=O)(N[C@H]1CC[C@@H](CCn2cc(-c3ccccn3)nn2)O[C@H]1CO)c1cccc(Cl)c1	0	0	-	0	0	0	-
COCC(=O)N(C)C[C@H]1Oc2cc(C#CC(C)C)ccc2S(=O)(=O)N([C@@H](C)CO)C[C@@H]1C	0	0	-	0	0	-	-
COC(=O)c1c(C)[nH]c(/C=N/Nc2ccccc2)c1C	0	0	0	54	0	0	0
O=C(NCC[C@H]1CC[C@H](NS(=O)(=O)c2ccc(F)cc2)[C@@H](CO)O1)c1ccccc1F	-	-	-	0	-	0	-
C/C(=N\N(c1ccccc1)c1ccccc1)c1ccco1	0	-	0	58	0	0	0
CN(c1ccc(NC(=O)CCc2c[nH]c3ccccc23)cc1)c1ccccn1	0	0	-	59.4	0	-	0
CCc1ccc(/C=C2\SC(=S)N(CCCC(=O)NC3=NCCS3)C2=O)cc1	0	0	0	76.8	59.1	0	0
CC(C)NC(=O)N(C)C[C@@H]1Oc2cc(C#Cc3ccc(F)cc3)ccc2S(=O)(=O)N([C@H](C)CO)C[C@H]1C	-	-	-	56	0	0	0
Cc1ccsc1/C=N/Nc1cccc(C(=O)O)c1	90	0	0	66	68	0	0
Cc1csc(NC(=O)CCc2c(C)nc3cc(-c4ccc(Cl)cc4)nn3c2C)n1	0	0	0	56	0	0	0
Cc1ccc(C(CC(=O)O)Nc2nc(N3CCOCC3)nc(N3CCOCC3)n2)cc1 (stereo not drawn)	0	-	0	64.6	0	0	0
COC(=O)C1=C(C)N(Cc2ccccc2C(F)(F)F)C(=NCc2ccc(OC)cc2)NC1c1ccc(C(F)(F)F)cc1 (stereo not drawn)	0	0	-	54.9	0	-	0
O=C(Nc1ccc2c(c1)[C@H]1C[C@H](CC(=O)N3CCOCC3)O[C@H](CO)[C@H]1O2)C1CCC1	0	0	-	0	0	-	-
COc1ccc(CN(C)C[C@H]2Oc3c(NC(=O)c4ccc(-c5nccs5)cc4)cccc3C(=O)N([C@@H](C)CO)C[C@H]2C)cc1	0	-	-	0	-	0	-
COCCNC(=O)C[C@H]1CC[C@H]2[C@H](COc3ccc(NC(C)=O)cc3C(=O)N2C)O1	0	-	-	0	0	-	-
COC(=O)C1=C(C)N(Cc2cccc(C(F)(F)F)c2)C(=NCc2ccc(OC)cc2)NC1c1cccc(F)c1 (stereo not drawn)	98.7	0	-	50.3	0	-	0
Nc1ncccc1OCc1cccc(C(F)(F)F)c1	0	0	0	0	0	0	-
C[C@H]1CN([C@@H](C)CO)C(=O)Cc2cc(N(C)C)ccc2O[C@@H]1CN(C)Cc1ccc(Cl)c(Cl)c1	0	0	-	0	0	0	-
CCOC(=O)C1CCCc2c1[nH]c1ccc(Cl)cc21 (stereo not drawn)	0	0	0	0	0	0	-
CCc1ccc(/C=C2\SC(=S)N(CCCC(=O)Nc3cc(C)on3)C2=O)cc1	0	0	0	83.4	0	0	0
COc1ccc(NC(=O)Nc2cccc3c2O[C@H](CN(C)CC2CCCCC2)[C@H](C)CN([C@@H](C)CO)C3=O)cc1	-	-	-	0	-	0	-
COc1ccc(/C=N/Nc2ccc(C(=O)O)cc2)cc1Br	0	0	0	69	0	0	0
SMILES	PAX8 inh HTS	FN deposition inh	Glyco luc inh	EWS-Fli inh	HIV Env fusion	AF4-AF9 inh	DNA binding
O=C(O)c1ccc(N/N=C/c2cc(Br)cs2)cc1	0	0	0	65	0	0	0
Nc1ccc(S(=O)(=O)Nc2cnc3ccccc3n2)cc1	0	0	0	0	0	0	-
C[C@@H]1CCCCO[C@@H](CN(C)C(=O)NC2CCCCC2)[C@H](C)CN([C@@H](C)CO)C(=O)c2cc(NS(=O)(=O)c3cn(C)cn3)ccc2O1	0	-	-	0	0	0	-
CCc1ccc(/C=C2\SC(=S)N(CCC(=O)Nc3cc(C)on3)C2=O)cc1	0	0	0	63.0	0	0	0
CC(C)NC(=O)N(C)C[C@H]1Oc2c(NS(=O)(=O)c3cn(C)cn3)cccc2C(=O)N([C@@H](C)CO)C[C@H]1C	-	0	-	0	0	0	-
Nc1nc(N)c(-c2cccc(C(F)(F)F)c2)c(Cc2cccc(C(F)(F)F)c2)n1	0	0	0	58	0	0	0
COc1cc(OC)cc(-c2cc3nc(C)c(CCC(=O)NCc4ccccc4)c(C)n3n2)c1	0	0	0	57	?	0	0
Cc1ccc2nc(NC(=O)c3ccccc3F)sc2c1	0	0	0	0	0	0	-
O=C(C[C@@H]1C[C@@H]2c3cc(NC(=O)Cc4ccncc4)ccc3O[C@@H]2[C@H](CO)O1)NCCc1ccccc1	0	0	-	0	0	0	-
O=C(NCc1ccncc1)[C@@H]1CCCN1C(=O)[C@@H]1CCCN1C(=O)c1cccc2ccccc12	0	0	-	0	0	0	-
COCCNC(=O)[C@@H]1[C@@H](CO)[C@@H]2Cn3c(ccc(-c4ccccc4F)c3=O)[C@@H]2N1C(=O)C1CCCC1	-	-	-	0	0	0	-
CCCCCCCCCCCCCCCCCCNc1ccn(C2OC(COP(=O)(O)OCC3OC(n4cc(F)c(=O)[nH]c4=O)CC3O)C(O)C2O)c(=O)n1 (stereo not drawn)	0	0	35	61	0	0	0
C[C@@H]1CN([C@H](C)CO)S(=O)(=O)c2ccc(C#Cc3ccncc3)cc2O[C@@H]1CN(C)C(=O)Nc1ccc2c(c1)OCO2	70	-	-	65	-	0	0
CC12CCC(=O)N1C(C(=O)NNC(=O)COc1ccc(Br)cc1)CS2 (stereo not drawn)	0	0	0	0	0	0	-
Cc1[nH][nH]c(=O)c1C(c1c(C)[nH][nH]c1=O)c1cn(Cc2ccc(Cl)c(Cl)c2)c2ccccc12	0	0	0	53.0	-	0	0
COc1ccc(/C=C(/C(=O)c2cccs2)N2C=CC=CC2=C(C#N)C#N)cc1	0	0	0	79	0	0	0
CC(=O)Nc1nc(C)c(-c2csc(Nc3cccc([N+](=O)[O-])c3)n2)s1	-	-	0	-	-	-	-
O=C(NC[C@@H]1N[C@@H](CO)[C@H]1c1ccc(C2=CCCCC2)cc1)c1cccc(F)c1	0	0	-	59.0	-	-	0
O=C1C(=O)N(CCS(=O)(=O)c2ccccc2)c2ccccc21	0	0	0	61.0	0	0	0
